The source made the active and inactive calls. The calls are words filed in the database; no cut-off is given here.
Legend:
KARPAS-299 = experiment: Antiproliferative activity against human KARPAS-299 cells at 100 uM incubated for 48 hrs by WST-1 assay; assay type: functional, cell-based
How it was run: (§1)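 Leukemia/lymphoma lines plated in triplicate at 5×10^3 cells/well. Exposed to increasing compound concentrations (maximum 100 μM) for 48 h at 37 °C, 5% CO2. WST-1 reagent then added for 1 h. IC50 obtained by nonlinear regression of dose–response curves.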

U-87 MG [1] = experiment: Cytotoxicity against human U-87MG cells assessed as reduction in cell viability after 24 hrs in presence of doxorubicin by MTT assay; assay type: functional, cell-based; conditions: U-87MG ATCC
How it was run: (§2)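 U-87MG in RPMI with 10% FBS. Treated 24 h with doxorubicin alone, test compound alone, or both at a fixed doxorubicin:compound ratio of 1:20. Viability read by MTT absorbance and expressed as treated/control ×100. Mean ± SD of two independent experiments, each in triplicate.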

U-87 MG [2] = experiment: Inhibition of KDM5 in human U-87MG cells assessed as increase in H3K4me3 level after 48 hrs by immunofluorescence analysis; assay type: cell-based
How it was run: (§3)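 U-87MG on coverslips, treated 24 h after plating with 50 μM compound for 48 h. Reference inhibitors: CPI-455 25 μM (KDM5), IOX-1 100 μM (KDM4), GSK-J4 10 μM (KDM6). PFA-fixed cells immunostained for H3K4me3, H3K9me3 or H3K27me3 with DAPI counterstain. Per-cell nuclear intensity quantified, ≥50 cells per condition; Mann–Whitney test vs DMSO.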

U-87 MG [3] = experiment: Synergistic cytotoxicity against human U-87MG cells assessed as combinantion index at ED90 after 24 hrs in presence of doxorubicin by MTT assay; assay type: functional, U-87MG ATCC
How it was run: (§4)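 Doxorubicin combined with inhibitor at a fixed 1:20 concentration ratio, 24 h exposure, U-87MG viability read by MTT. Combination index calculated with the CI equation and plotted against fractional growth inhibition. CI <0.9 is scored as synergism, 0.9–1.1 as additivity, >1.1 as antagonism. Mean of two independent experiments in triplicate.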

U-87 MG [4] = experiment: Binding affinity to MINA53 in U-87MG cells assessed as substrate trapping using RPL27A as substrate at 100 uM after 18 hrs by immunoprecipitation analysis; assay type: cell-based; conditions: Homo sapiens
U-87 MG [5] = experiment: Cytotoxicity against human U-87MG cells assessed as doxorubicin sensitization after 24 hrs in presence of doxorubicin by MTT assay; assay type: functional, cell-based; conditions: U-87MG ATCC; how it was run: as §2
HT-29 = experiment: Antiproliferative activity against human HT-29 cells at 10 to 100 uM incubated for 72 to 120 hrs by MTT assay; assay type: functional, cell-based; conditions: dose 10-100 µM, time 72-120 hrs
How it was run: (§5)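 HT-29, U-87MG or MKN-45 in RPMI with 10% FBS and L-glutamine. Seeded in sextuplicate at 1.5×10^3 cells/well; compounds at 10–100 μM added after 24 h and left 72, 96 or 120 h; 0.5% DMSO control. MTT absorbance read; viability as treated/control ×100. Mean ± SD of two independent experiments in triplicate.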

OCI-AML-3 = experiment: Antiproliferative activity against human OCI-AML-3 cells at 100 uM incubated for 48 hrs by WST-1 assay; assay type: functional, cell-based; how it was run: as §1
HEK-293T = experiment: Antiproliferative activity against human HEK293T cells at 10 to 100 uM incubated for 72 to 120 hrs by MTT assay; assay type: functional, cell-based; conditions: dose 10-100 µM, time 72-120 hrs
How it was run: (§6)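 HEK293T or HeLa grown in DMEM with 10% FBS, mycoplasma-tested and STR-authenticated. Compounds added 24 h after seeding at 10–100 μM for 72–120 h; 0.5% DMSO as control. Viability by MTT colorimetric assay, expressed as treated/control ×100.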

U-937 = experiment: Antiproliferative activity against human U-937 cells at 100 uM incubated for 48 hrs by WST-1 assay; assay type: functional, cell-based; how it was run: as §1
U-87 MG [6] = experiment: Induction of apoptosis in human U87-MG cells assessed as increase in sub-G1 cells at 10 uM after 24 hrs by propidium iodide staining based flow cytometry analysis; assay type: functional, cell-based; conditions: U-87MG ATCC
How it was run: (§7)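 U-87MG treated 24 h with 10 μM compound, alone or with 0.5 μM doxorubicin. Cell-cycle phases and Sub-G1 fraction scored; three independent experiments.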

MV4-11 = experiment: Antiproliferative activity against human MV4-11 cells at 100 uM incubated for 48 hrs by WST-1 assay; assay type: functional, cell-based; how it was run: as §1
U-87 MG [7] = experiment: Inhibition of KDM4 in human U-87MG cells assessed as increase in H3K9me3 level after 48 hrs by immunofluorescence analysis; assay type: cell-based; how it was run: as §3
HEK293T [8] = experiment: Binding affinity to NO66 in HEK293T cells assessed as substrate trapping using RPL8 as substrate at 100 uM after 18 hrs by immunoprecipitation analysis; assay type: cell-based; conditions: Homo sapiens
How it was run: (§8)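 HEK293T transiently expressing HA-MINA53, HA-NO66 or empty vector. Treated with 100 μM compound or 0.5% DMSO for 18 h. Cells lysed 1 h at 4 °C in JIES buffer; anti-HA agarose IP overnight, washed, eluted with HA peptide. Blots probed for RPL27A (MINA53) or RPL8 (NO66).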

U-87 MG [9] = experiment: Synergistic cytotoxicity against human U-87MG cells assessed as combinantion index at ED50 after 24 hrs in presence of doxorubicin by MTT assay; assay type: functional, U-87MG ATCC; how it was run: as §4
U-87 MG [10] = experiment: Synergistic cytotoxicity against human U-87MG cells assessed as reduction in cell viability at 20 uM after 24 hrs in presence of doxorubicin by MTT assay; assay type: functional, U-87MG ATCC; how it was run: as §2
HEK293T [11] = experiment: Binding affinity to MINA53 in HEK293T cells assessed as substrate trapping using RPL27A as substrate at 100 uM after 18 hrs by immunoprecipitation analysis; assay type: cell-based; conditions: Homo sapiens; how it was run: as §8
[12] = Antiproliferative activity against human IMS-M2 cells at 100 uM incubated for 48 hrs by WST-1 assay; assay type: functional, cell-based; how it was run: as §1
MKN-45 = experiment: Antiproliferative activity against human MKN-45 cells at 10 to 100 uM incubated for 72 to 120 hrs by MTT assay; assay type: functional, cell-based; conditions: dose 10-100 µM, time 72-120 hrs; how it was run: as §5
HeLa [13] = experiment: Antiproliferative activity against human HeLa cells at 10 to 100 uM incubated for 72 to 120 hrs by MTT assay; assay type: functional, cell-based; conditions: dose 10-100 µM, time 72-120 hrs; how it was run: as §6
U-87 MG [14] = experiment: Induction of cell cycle arrest in human U-87MG cells assessed as accumulation of cells at G2/M phase at 10 uM after 24 hrs by propidium iodide staining based flow cytometry analysis; assay type: functional; conditions: U-87MG ATCC; how it was run: as §7
U-87 MG [15] = experiment: Antiproliferative activity against human U-87 MG cells incubated for 72 to 120 hrs by MTT assay; assay type: functional, cell-based; conditions: U-87MG ATCC, time 72-120 hrs; how it was run: as §5
U-87 MG [16] = experiment: Inhibition of KDM6 in human U-87MG cells assessed as increase in H3K27me3 level after 48 hrs by immunofluorescence analysis; assay type: cell-based; how it was run: as §3
U-87 MG [17] = experiment: Induction of DNA damage in human U-87MG cells assessed as increase in gamma H2AX phosphorylation at ser139 at 20 uM by Western blot analysis; assay type: functional, cell-based; conditions: U-87MG ATCC
HeLa [18] = experiment: Binding affinity to MINA53 in HeLa cells assessed as substrate trapping using RPL27A as substrate at 100 uM after 18 hrs by immunoprecipitation analysis; assay type: cell-based; conditions: Homo sapiens
U-87 MG [19] = experiment: Synergistic cytotoxicity against human U-87MG cells assessed as combinantion index at ED75 after 24 hrs in presence of doxorubicin by MTT assay; assay type: functional, U-87MG ATCC; how it was run: as §4
Kasumi 1 = experiment: Antiproliferative activity against human Kasumi 1 cells at 100 uM incubated for 48 hrs by WST-1 assay; assay type: functional, cell-based; how it was run: as §1
OCI-AML2 = experiment: Antiproliferative activity against human OCI-AML2 cells at 100 uM incubated for 48 hrs by WST-1 assay; assay type: functional, cell-based; how it was run: as §1
U-87 MG [20] = experiment: Induction of apoptosis in human U87-MG cells assessed as increase in apoptotic cells at 10 uM after 24 hrs in presence of 0.5 uM doxorubicin by propidium iodide staining based flow cytometry analysis; assay type: functional, U-87MG ATCC; how it was run: as §7
Homo sapiens [21] = species on record: Homo sapiens; experiment: Inhibition of recombinant human NO66 expressed in Escherichia coli BL21 (DE3) using RPL8 N205PVEHPFGGGNHQHIGKPST224 as substrate at 100 uM preincubated for 15 mins followed by substrate addition and measured after 30 to 60 mins by RapidFire Mass spectrometry assay; conditions: time 45-75 min
How it was run: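 NO66 (E. coli BL21(DE3)-R3-pRARE2, TEV-cleaved) at 375 nM in 50 mM MES pH 7.0, 150 mM NaCl. Preincubated 15 min with compound. […] Formic-acid quench, RapidFire SPE-MS % hydroxylation.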

Homo sapiens [22] = species on record: Homo sapiens; experiment: Inhibition of recombinant human MINA53 expressed in Escherichia coli BL21 (DE3) using RPL27A G31RGNAGGLHHHRINFDKYHP49 as substrate at 100 uM preincubated for 15 mins followed by substrate addition and measured after 30 to 60 mins by RapidFire Mass spectrometry assay; conditions: time 45-75 min
U-87 MG [23] = experiment: Antagonist cytotoxicity against human U-87MG cells assessed as reduction in cell viability at 20 uM after 24 hrs in presence of doxorubicin by MTT assay; assay type: functional, cell-based; conditions: U-87MG ATCC; how it was run: as §2
HL-60 = experiment: Antiproliferative activity against human HL-60 cells at 100 uM incubated for 48 hrs by WST-1 assay; assay type: functional, cell-based; how it was run: as §1
NB-4 = experiment: Antiproliferative activity against human NB-4 cells at 100 uM incubated for 48 hrs by WST-1 assay; assay type: functional, cell-based; how it was run: as §1

SMILES	IC50 (KARPAS-299)	IC50 (OCI-AML-3)	IC50 (U-937)	IC50 (MV4-11)	IC50 (OCI-AML2)	Activity (U-87 MG [1])	inhibition (U-87 MG [2])	CI (U-87 MG [3])	Activity (U-87 MG [4])	Activity (U-87 MG [5])	Activity (HT-29)	Activity (HEK-293T)	Activity (U-87 MG [6])	CI (U-87 MG [9])	IC50 [12]	Activity (MKN-45)	Activity (U-87 MG [14])	Activity (U-87 MG [15])	CI (U-87 MG [19])	IC50 (Kasumi 1)	also measured
COC(=O)c1cnc(SCCCc2ccccc2)[nH]c1=O											Active					Active		Active			
O=C(O)CCNc1cc(N2CCc3ccccc3CC2)nc(-c2ccccn2)n1																					inhibition (Homo sapiens [21]): inactive; inhibition (Homo sapiens [22]): inactive

More lines, main results first:

IC50 (KARPAS-299)	IC50 (OCI-AML-3)	IC50 (U-937)	IC50 (MV4-11)	IC50 (OCI-AML2)	SMILES	Activity (U-87 MG [1])	inhibition (U-87 MG [2])	CI (U-87 MG [3])	Activity (U-87 MG [4])	Activity (U-87 MG [5])	Activity (HT-29)	Activity (HEK-293T)	Activity (U-87 MG [6])	CI (U-87 MG [9])	IC50 [12]	Activity (MKN-45)	Activity (U-87 MG [14])	Activity (U-87 MG [15])	CI (U-87 MG [19])	IC50 (Kasumi 1)	also measured
Not Active	Not Active	Not Active	Not Active	Not Active	O=C(O)c1cnc(SCCCc2ccccc2)[nH]c1=O	Dose-Dependent Effect	inactive	0.18	Active	Dose-Dependent Effect	inactive	Active	Active	0.21	Not Active	Active	Active	Active	0.13	Not Active	inhibition (U-87 MG [7]): inactive; Activity (HEK293T [8]): inactive; Activity (U-87 MG [10]): 75%; Activity (HEK293T [11]): Active; Activity (HeLa [13]): Active; inhibition (U-87 MG [16]): inactive; Activity (U-87 MG [17]; TDE = time-dependent effect): Tde; Activity (HeLa [18]): Active; Activity (U-87 MG [20]): 60%
Not Active	Not Active	Not Active	Not Active	Not Active	O=C(O)c1c[nH]c(=S)[nH]c1=O			1			inactive			1	Not Active	inactive	inactive	inactive	1	Not Active	Activity (U-87 MG [23]): Active; IC50 (HL-60): Not Active; IC50 (NB-4): Not Active; Activity (U-87 MG [17]): inactive
Not Active	Not Active	Not Active	Not Active	Not Active	O=C(O)c1cnc(SCCc2ccccc2)[nH]c1=O	Dose-Dependent Effect	inactive	22.1	Active	Dose-Dependent Effect	inactive	Active	Active	0.32	Not Active	Active	Active	Active	0.63	Not Active	inhibition (U-87 MG [7]): inactive; Activity (HEK293T [8]): inactive; Activity (U-87 MG [10]): 75%; Activity (HEK293T [11]): Active; Activity (HeLa [13]): Active; inhibition (U-87 MG [16]): inactive; Activity (U-87 MG [17]; TDE = time-dependent effect): Tde; Activity (HeLa [18]): Active; Activity (U-87 MG [20]): 60%
